Compound activity as filed in PubChem BioAssay.
HNF4A DNA FP: change in binding of human HNF4A to DNA, primary screen, biochemical, fluorescence polarization, FITC-DNA. Hepatocyte nuclear factor 4-alpha (Homo sapiens), P41235. 1 h. activity change, % at 10 µM. 0.3% of 360,000 active; in the data active = activity change above about 30%, passing the limit was not always enough
TPT1 inhibitor: Candida albicans TPT1 enzyme inhibitors, primary screen, biochemical, fluorescence polarization; tRNA 2'-phosphotransferase TPT1 (Candida albicans SC5314); recombinant caTPT1, FP RNA substrate dephosphorylation; inhibition, % at 5 µM; 0.81% of 300,000 active; AID 1962, 2009;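 active = inhibition above the mean of all tested compounds plus 3 SD, set per screening campaign, cut at about 24% in these data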;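 note: plate controls were DMSO alone for no effect and ferristatin control at 100 nM for full effect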
Rpn11 block: Rpn11 (PSMD14) deubiquitinase inhibitors, primary screen, biochemical, fluorescence polarization, uHTS; 26S proteasome non-ATPase regulatory subunit 14 (Homo sapiens), O00487; human 26S proteasome, Ub4-pepOG fluorescence polarization; 20S core pre-blocked with epoxomicin; inhibition, % at 20 µM; 0.59% of 360,000 active; AID 588493, 2011;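 active = inhibition at 20 µM, scaled to each plate's controls, above about 33%, limit read from the data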
CSN deneddyl inh: inhibitors of CSN-mediated cullin deneddylation, primary screen, biochemical, fluorescence polarization, uHTS | COP9 signalosome complex subunit 5 (Homo sapiens), Q92905 | Purified CSN, SCF-Nedd8-OG deneddylation | inhibition, % at 12.5 µM | 0.38% of 360,000 active;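 active = pattern-corrected inhibition above about 35%, with an unprinted fluorescence ratio check between 0.5 and 1.5, limit read from the data, passing the limit was not always enough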;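 note: 0% = enzyme with substrate and 100% = substrate without enzyme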
Target sequence (Q92905 whole entry, looked up, one chain of several): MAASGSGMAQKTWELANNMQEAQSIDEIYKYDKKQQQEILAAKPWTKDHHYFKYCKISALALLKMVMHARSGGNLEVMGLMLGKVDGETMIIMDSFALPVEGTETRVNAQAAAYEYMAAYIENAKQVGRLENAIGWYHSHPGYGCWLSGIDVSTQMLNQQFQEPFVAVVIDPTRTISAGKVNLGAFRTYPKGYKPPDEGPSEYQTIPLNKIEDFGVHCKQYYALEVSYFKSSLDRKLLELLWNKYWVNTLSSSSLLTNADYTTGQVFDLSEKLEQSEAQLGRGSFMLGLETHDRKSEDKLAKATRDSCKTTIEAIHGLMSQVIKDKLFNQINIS
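Assay system: purified human Csn5 enzyme expressed in HEK293T cells; Input: 0.24 nM Csn5 enzyme, final concentration; Reagent: 10 nM SCFSkp2-Nedd8OG; Compound dosing: 12.5 µM single point; Times: reaction 90 min, room temperature; Technique: fluorescence polarization readout.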
Myeloid diff MLP: induction of myeloid progenitor differentiation, primary screen, cell-based, flow cytometry, MLPCN library; 1% of 360,000 active; calls only at 10 µM; ER-HoxA9 myeloid progenitors, lysozyme-GFP differentiation;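 active = normalized GFP-positive differentiation at or above the plate's own cutoff, the solvent-only control mean plus 3 SD; inconclusive = no clear call, values can overlap the other calls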;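 note: cells exposed to compound for four days before flow analysis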
caTPT1 confirm: Candida albicans TPT1 inhibitors, confirmation, biochemical, fluorescence polarization, triplicate; recombinant caTPT1, RNase T1 coupled; AID 2149, 2009; shares compounds with TPT1 inhibitor; 74% of 2,400 active; inhibition, % at 5 µM;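 active = inhibition above the primary screen limit, the mean inhibition of all tested compounds plus 3 SD, cut at about 25% in these data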
RNase T1 inh: RNase T1 inhibitors, counter-screen for TPT1 inhibitor project, biochemical, fluorescence polarization | RNase T1 cleavage, 1536-well | shares compounds with TPT1 inhibitor | inhibition, % at 5 µM | 83% of 2,400 active | AID 2153, 2009;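 active = inhibition above the solvent-only control well mean plus 3 SD, limit set per screening run, cut at about 23% in these data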;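 note: plate controls were DMSO wells with enzyme for no effect and wells without RNase T1 for full effect; inhibitors block cleavage so intact labeled substrate keeps polarization high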
Target sequence (P00651 whole entry, looked up): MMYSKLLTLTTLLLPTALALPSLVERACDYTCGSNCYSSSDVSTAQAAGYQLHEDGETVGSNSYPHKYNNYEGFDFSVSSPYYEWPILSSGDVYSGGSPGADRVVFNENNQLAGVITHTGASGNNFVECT
Rpn11 confirm: Rpn11 (PSMD14) deubiquitinase inhibitors, confirmation, biochemical, fluorescence polarization, single concentration | inhibition, % at 20 µM | 29% of 1,900 active | shares compounds with Rpn11 block | AID 602318, 2012 | purified human 26S proteasome, Ub4-pepOG fluorescence polarization; proteasome pretreated with epoxomicin
MMP-2 counter-1: MMP-2 enzyme inhibition, confirmation, counter-screen for RPN11 inhibitor project, biochemical, fluorescence, single concentration | shares compounds with Rpn11 block | recombinant MMP-2, FRET peptide cleavage fluorescence | inhibition, % at 20 µM | 4% of 1,900 active;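 note: human MMP-2 activated beforehand with APMA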
Thrombin inh: bovine thrombin protease inhibition, confirmation, counter-screen for Rpn11 inhibitor project, biochemical, fluorescence polarization, single concentration; shares compounds with Rpn11 block; bovine thrombin cleavage of Ub4-pepOG; inhibition, % at 20 µM; 13% of 1,900 active;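 active = mean inhibition at least 40% at 20 µM, or signal 3 deviations below plate average, so some actives read negative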;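 note: plate controls were thrombin with DMSO for no effect and buffer wells lacking thrombin for full effect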
Myeloid diff CP1: inducers of myeloid progenitor differentiation, confirmation, cell-based, GFP/Mac1 flow cytometry, cherry pick 01. calls only. ER-HoxA9 myeloid progenitors, GFP/Mac1 double-positive flow. 2% of 2,300 active. shares compounds with Myeloid diff MLP;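 active = share of green or green-and-red cells above 9 and 9% in run 1 or 4 and 3% in run 2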
GFP autofluor: compound fluorescence in myeloid differentiation counter-screen; shares compounds with Myeloid diff MLP; ER-HoxA9 myeloid progenitors, no estrogen, GFP autofluorescence flow cytometry; vehicle wells 0%, positive control 100%; fluorescence response, % (concentration not given with the values); 7.4% of 2,300 active; AID 651707;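 active = over 5% cells positive for green fluorescent reporter, or over 2% positive for both it and APC stain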;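 note: range taken on the double positive population between DMSO and positive control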
CSN5 deneddyl: Csn5 deneddylation inhibitors, confirmation, biochemical, fluorescence polarization, single concentration, SCF-Nedd8OG substrate; shares compounds with CSN deneddyl inh; Csn5 deneddylation of SCF-Nedd8OG, 90 min; inhibition, % at 16.6 µM; 62% of 540 active; in the data active = inhibition above about 50%;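 note: 0% = DMSO with enzyme and 100% = no enzyme wells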
MMP-2 counter-2: MMP-2 protease inhibition counter-screen, confirmation, counter-screen for CSN deneddylation inhibitor project, biochemical, fluorescence, single concentration; shares compounds with CSN deneddyl inh; recombinant MMP-2, FRET substrate fluorescence, 60 min; inhibition, % at 16.6 µM; 33% of 540 active; AID 720655, 2013;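 active = corrected plate-normalized z-score of 5 or more, or -5 or less, or inhibition of 15% or more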;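 note: plate controls were DMSO wells with enzyme for no effect and buffer wells lacking MMP-2 for full effect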
Thrombin counter: blocks bovine thrombin in a CSN deneddylation counter-screen | shares compounds with CSN deneddyl inh | bovine thrombin cleavage of Ub4-pepOG, fluorescence polarization | inhibition, % at 16.6 µM | 49% of 540 active | AID 720656;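 active = inhibition at or above a set limit, with a fluorescence interference ratio between 0.5 and a set maximum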
HNF4A confirm: change in HNF4A binding to DNA, retest, confirmation, biochemical, fluorescence polarization, FITC-DNA | 1 h | 99% of 210 active | shares compounds with HNF4A DNA FP | activity change, % at 12.5 µM | AID 1224897, 2016; call rule not given here
Numbers without * were called inactive; i = inactive; ? = inconclusive; . = not tested or not shown; + = active, no number. The list is not random: actives were taken first. Their share in the collection is about 2.3%. Cut-off read from the data, not from the text of the source, unless noted: active = inhibition above about 40%; inactive = the rest.

SMILES	HNF4A DNA FP	TPT1 inhibitor	Rpn11 block	CSN deneddyl inh	Myeloid diff MLP	caTPT1 confirm	RNase T1 inh	HNF4A confirm	others
CC1=Nc2ccccc2/C1=C/c1nc(-c2ccc(C)s2)oc1O	54.8*	165.8*	.	31.8	i	179.1*	169.6*	73.6*
CSc1nnc(C)c(/C=C/Nc2ccc(Cl)cc2)n1	59.1*	153.7*	.	-0.9	i	121.1*	117.2*	54.7*
CN(C)c1ccc(-c2sc(Nc3ccccc3)n[n+]2-c2ccc(F)cc2)cc1	69.2*	35.5*	18.4	7.3	i	93.2*	97.5*	79.7*
O=c1nc(/C=C/c2cc([N+](=O)[O-])ccc2Cl)cc(C(F)(F)F)[nH]1	-2.6	-3.5	0.8	26.2	i	.	.	.
COC(=O)c1sccc1NC(=O)c1ccc2c(c1)OCO2	-0.1	-0.2	5.1	-3.6	i	.	.	.
COc1cc(/C=C2\N=C3CCCCCN3C2=O)ccc1O	46.9*	50.2*	152.0*	56.8*	i	69.0*	72.6*	76.1*	Rpn11 confirm=88.3*;MMP-2 counter-1=-26.6;Thrombin inh=67.0*
Cc1cc(C)n(CCC(=O)N=Nc2c(O)[nH]c3ccc(Br)cc23)n1	1.9	-1.9	-2.6	-2.0	i	.	.	.
CCN1C(=O)CS/C1=C(\C#N)S(=O)(=O)c1ccccc1	40.0*	103.8*	42.2*	-1.0	i	79.6*	90.2*	42.9*	Rpn11 confirm=33.5;MMP-2 counter-1=16.4;Thrombin inh=22.8
O=C(O)CCCN1C(=O)/C(=C/C=C/c2ccco2)SC1=S	-55.7	84.1*	.	39.5*	i	37.0*	38.0*	.	CSN5 deneddyl=44.7;MMP-2 counter-2=44.0*;Thrombin counter=21.6*
COc1ccc(CN2CCN(c3nc4ccccc4s3)CC2)cc1	-1.5	.	-2.0	4.9	i	.	.	.
CSc1ccc(NC(=O)C2(C)CCN2C(=O)c2sccc2C)cc1 (stereo not drawn)	-3.5	.	-2.2	-0.3	i	.	.	.
COc1ccc(N/C=C/c2nc(SC)nnc2C)cc1	44.6*	111.3*	.	27.7	i	108.1*	110.9*	61.7*
COC(=O)[C@H]1[C@H]2C[C@@H]3c4[nH]c5cc(OC)ccc5c4CCN3C[C@H]2C[C@@H](OC(=O)c2ccc(N)cc2)[C@@H]1OC	42.6*	62.1*	.	12.3	+	86.4*	91.4*	64.9*
O=C(O)CC(C(=O)O)N1C(=O)/C(=C/C=C/c2ccco2)SC1=S (stereo not drawn)	-41.0	66.7*	64.3*	48.2*	i	28.9*	35.6*	.	Rpn11 confirm=96.6*;MMP-2 counter-1=58.8*;Thrombin inh=20.4;CSN5 deneddyl=37.7;MMP-2 counter-2=34.4*;Thrombin counter=49.4*
CC(=O)Nc1ccc(S(=O)(=O)NCc2nc(-c3cccc(C)c3)no2)cc1	62.4*	41.3*	.	15.9	i	72.7*	80.0*	63.9*
COc1ccc(NC(=O)CN(C)C(=O)CSc2nc3ccccc3s2)cc1	42.8*	36.3*	.	21.4	i	35.5*	45.4*	46.3*	Myeloid diff CP1=i;GFP autofluor=0.0
COc1cccc(NC(=O)CN2C(=O)c3cccnc3Oc3ccc(Cl)cc32)c1	1.1	7.4	12.5	-3.5	i	.	.	.
COC(=O)c1cc(-c2c(-c3cc(OC)c(OC)c(OC)c3)noc2C)cc([N+](=O)[O-])c1	-7.5	1.4	2.3	-1.7	i	.	.	.	Myeloid diff CP1=i;GFP autofluor=0.3
CNCCCOc1ccc(C)cc1OC	5.4	0.5	0.6	-0.1	i	.	.	.	Myeloid diff CP1=i;GFP autofluor=0.3
Cc1cc2cc(C#N)c(SCC(=O)Nc3nonc3C)nc2cc1C	8.3	2.9	-0.3	7.6	.	.	.	.
Cc1ccc(-n2nc3c(N4CCC(C(=O)N5CCC(C(N)=O)CC5)CC4)nnc(C)c3c2C)cc1	49.4*	35.0*	.	29.8	i	39.6*	48.0*	48.4*
C=CCN1C(=O)/C(=C/c2ccc(O)cc2)S/C1=N/c1nccs1	44.6*	72.7*	.	43.5*	i	93.3*	91.7*	69.4*
Cc1cccc(N=C2NC(=O)/C(=C/c3cccnc3)S2)c1	2.2	2.9	6.4	2.4	i	.	.	.
